Source: ChEMBL document CHEMBL3826885, “Similarities and differences in affinity and binding modes of tricyclic pyrimido- and pyrazinoxanthines at human and rat adenosine receptors” (Bioorg Med Chem, 2016)

Target: T1, Adenosine receptor A2b (Homo sapiens) (UniProt P29275)
T1 sequence (whole entry): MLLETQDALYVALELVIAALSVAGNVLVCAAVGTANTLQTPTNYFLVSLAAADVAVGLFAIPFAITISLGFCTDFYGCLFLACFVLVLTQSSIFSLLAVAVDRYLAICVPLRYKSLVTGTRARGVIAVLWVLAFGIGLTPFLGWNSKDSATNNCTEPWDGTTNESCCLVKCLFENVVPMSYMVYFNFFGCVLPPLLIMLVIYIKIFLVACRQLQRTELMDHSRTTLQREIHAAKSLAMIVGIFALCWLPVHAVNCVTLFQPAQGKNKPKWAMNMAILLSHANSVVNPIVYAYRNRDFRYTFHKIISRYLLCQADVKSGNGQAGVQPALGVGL
Experiment: Antagonist activity at human adenosine receptor A2b expressed in CHO cell membranes assessed as inhibition of NECA-induced cAMP accumulation incubated for 15 mins in presence of [3H]cAMP by liquid scintillation counting
Assay type: functional
Procedure, shortened: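 Stably transfected CHO cells (human A2A or A2B) grown in DMEM-F12 with 10% FCS at 37 °C, 5% CO2. The cells were seeded at 200,000/well, washed after 24 h and held 2 h in HBSS (pH 7.3) with 1 U/ml adenosine deaminase. Ro20-1724 was added to 40 µM final for 15 min, then NECA dilutions ± one fixed test concentration in 2.5% DMSO, in duplicate.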

Kb: 547 nM
Compound: CCCCn1c(=O)c2c(nc3n2CCCN3CCc2ccc(OCCN(CC)CC)cc2)n(CCCC)c1=O
